Measured values as given in ChEMBL document CHEMBL1147249, “Sunpollenol and five other rearranged 3,4-seco-tirucallane-type triterpenoids from sunflower pollen and their inhibitory effects on Epstein-Barr virus activation” (J Nat Prod, 2003).

Tests used:
Type in all cases: cell-based
Raji [1] = experiment: Inhibition of 12-O-tetradecanoylphorbol-13-acetate-induced EBV-early antigen activation in human Raji cells assessed as early antigen induction at 500 molar ratio after 48 hrs by conventional indirect immunofluorescence technique relative to TPA; parameters: scale not given: the % may be the effect or the level left; conditions: human gammaherpesvirus 4
Procedure, shortened: (§1)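 Raji cells (1 × 10^6 cells/mL, RPMI-1640 with 10% FBS) were induced with 4 mM n-butyric acid plus […] TPA (20 ng/mL in DMSO). Test compound (32, 16, 3.2, 0.32 nmol in 1 mL) was present for 48 h at 37 °C. EA-positive cells were stained with NPC patient sera and detected by indirect immunofluorescence, at least 500 cells per assay, three repeats. Results are given as percent of butyrate+TPA control.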

Raji [2] = experiment: Inhibition of 12-O-tetradecanoylphorbol-13-acetate-induced EBV-early antigen activation in human Raji cells assessed as early antigen induction at 100 molar ratio after 48 hrs by conventional indirect immunofluorescence technique relative to TPA; parameters: scale not given: the % may be the effect or the level left; conditions: human gammaherpesvirus 4; procedure, shortened: as §1
Raji [3] = experiment: Inhibition of 12-O-tetradecanoylphorbol-13-acetate-induced EBV-early antigen activation in human Raji cells assessed as early antigen induction at 1000 molar ratio after 48 hrs by conventional indirect immunofluorescence technique relative to TPA; parameters: scale not given: the % may be the effect or the level left; conditions: human gammaherpesvirus 4; procedure, shortened: as §1
Raji [4] = experiment: Inhibition of 12-O-tetradecanoylphorbol-13-acetate-induced EBV-early antigen activation in human Raji cells assessed as early antigen induction at 10 molar ratio after 48 hrs by conventional indirect immunofluorescence technique relative to TPA; parameters: scale not given: the % may be the effect or the level left; conditions: human gammaherpesvirus 4; procedure, shortened: as §1
[5] = Cytotoxicity against human Raji cells assessed as cell viability at 1000 molar ratio after 48 hrs by trypan blue staining method; conditions: read-out: Activity
Procedure, shortened: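 Raji cells (EBV genome-carrying, nonproducer) at 1 × 10^6 cells/mL in RPMI-1640 with 10% FBS were exposed to 4 mM n-butyric acid, […] TPA and test compound at 37 °C in a CO2 incubator. Viability was scored by Trypan Blue staining and given as percent viable Raji cells.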

SMILES | Activity (Raji [1]) | Activity (Raji [2]) | Activity (Raji [3]) | Activity (Raji [4]) | viability at 48 h, 1000 molar ratio [5]
C[C@@H](CC[C@@H](O)C(C)(C)O)[C@@H]1CC[C@]2(C)[C@H]3CC[C@@]4(C(C)(C)O)OCCC[C@H]4[C@]3(C)CC[C@@]12C | 24.4% | 72.4% | 0% | 92.5% | 70%
CC(C)=CCC[C@H](C)[C@@H]1CC[C@]2(C)[C@H]3CC[C@@]4(C(C)(C)O)OCCC[C@H]4[C@]3(C)CC[C@@]12C [SUNPOLLENOL] | 30.5% | 74.3% | 3.1% | 96.8% | 70%
C[C@@H](CC[C@H]1OC1(C)C)[C@@H]1CC[C@]2(C)[C@H]3CC[C@@]4(C(C)(C)O)OCCC[C@H]4[C@]3(C)CC[C@@]12C [(24R)-24,25-EPOXYSUNPOLLENOL] | 26.3% | 72.6% | 0% | 91.8% | 60%
C[C@@H](C/C=C/C(C)(C)O)[C@@H]1CC[C@]2(C)[C@H]3CC[C@@]4(C(C)(C)O)OCCC[C@H]4[C@]3(C)CC[C@@]12C [(23E)-23-DEHYDRO-25-HYDROXYSUNPOLLENOL] | 22% | 70.6% | 0% | 90% | 70%
CC1=C(/C=C/C(C)=C/C=C/C(C)=C/C=C/C=C(C)/C=C/C=C(C)/C=C/C2=C(C)CCCC2(C)C)C(C)(C)CCC1 | – | – | 8.6% | 100% | –
C[C@@H](CC[C@H](O)C(C)(C)O)[C@@H]1CC[C@]2(C)[C@H]3CC[C@@]4(C(C)(C)O)OCCC[C@H]4[C@]3(C)CC[C@@]12C [(24S)-24,25-DIHYDROXYSUNPOLLENOL] | 25.3% | 73.3% | 0% | 94.2% | 70%
C[C@@H](CC[C@@H]1OC1(C)C)[C@@H]1CC[C@]2(C)[C@H]3CC[C@@]4(C(C)(C)O)OCCC[C@H]4[C@]3(C)CC[C@@]12C | 27.3% | 75.9% | 0% | 97.4% | 70%
